Experiments:
[1] = test system: L1210; assay: Compound was determined for putrescine (PUT) level in L1210 cells after treatment at a concentration of 0.2 uM and expressed as percent compound found in untreated controls.; assay type: functional, Mus musculus
Summary of the method: (§1)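 L1210 cells in RPMI-1640 with 10% FBS, HEPES-MOPS, 1 mM glutamine and 1 mM aminoguanidine were exposed to 0.2 µM during log growth for 48 h. Cells were washed three times in ice-cold incomplete medium, extracted with 0.6 N perchloric acid and freeze-fractured three times. Putrescine, spermidine and spermine were measured by HPLC and expressed as percent of untreated control.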

[2] = Compound was tested for the inhibition of spermidine transporter by using [3H]SPD transport in L1210 cell; assay type: functional, cell-based, Mus musculus
Summary of the method: (§2)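 L1210 cell suspensions were incubated in culture medium with [3H]spermidine, either alone or with graduated concentrations of competitor. Cells were pelleted, washed, digested, neutralized and scintillation-counted. Ki was derived from Lineweaver–Burk plots assuming competitive inhibition against spermidine, as the mean of two to three experiments.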

[3] = test system: L1210; assay: Compound was tested for the growth inhibition of L1210 cell at a duration of 96 h; assay type: functional, cell-based; details: Mus musculus, L1210, 96 h
[4] = test system: L1210; assay: Compound was determined for spermidine (SPD) level in L1210 cells after treatment at a concentration of 0.2 uM and expressed as percent compound found in untreated controls.; assay type: functional, Mus musculus; summary of the method: as §1
[5] = biological target: Diamine acetyltransferase 1 (Mus musculus) (UniProt P48026); assay: Compound was tested for the enzyme activity against Spermidine/spermine N1-acetyl transferase (SSAT) in L1210 cells and expressed as percent compound found in untreated controls.; assay type: cell-based
Summary of the method: (§3)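 L1210 cells were treated for 48 h at 10 µM, or at 0.2 µM for the conjugate. SSAT activity was measured as [14C]N1-acetylspermidine formed from spermidine and [14C]acetyl-CoA, expressed as percent of untreated control. The positive control was 2 µM DENSPM. Results are the mean of at least three experiments.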

[6] = biological target: T1, Ornithine decarboxylase (Mus musculus) (UniProt P00860); assay: Compound was tested for the enzyme activity against ornithine decarboxylase (ODC) in L1210 cells and expressed as percent compound found in untreated controls.; assay type: cell-based
T1 sequence (whole entry): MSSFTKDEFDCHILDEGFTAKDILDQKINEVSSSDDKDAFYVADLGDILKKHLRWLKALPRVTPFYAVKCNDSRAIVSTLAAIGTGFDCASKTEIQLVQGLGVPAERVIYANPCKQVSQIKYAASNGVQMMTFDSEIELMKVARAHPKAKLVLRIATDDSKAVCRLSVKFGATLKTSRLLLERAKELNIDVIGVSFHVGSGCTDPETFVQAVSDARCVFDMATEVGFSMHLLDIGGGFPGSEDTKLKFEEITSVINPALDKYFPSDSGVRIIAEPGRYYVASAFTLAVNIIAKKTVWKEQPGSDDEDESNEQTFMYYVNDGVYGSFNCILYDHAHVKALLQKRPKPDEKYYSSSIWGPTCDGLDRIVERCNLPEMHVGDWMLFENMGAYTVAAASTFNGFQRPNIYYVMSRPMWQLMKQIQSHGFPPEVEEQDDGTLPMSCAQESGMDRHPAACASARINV
Summary of the method: (§4)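 L1210 cells were treated at 1 µM for 4 h. ODC activity was measured as 14CO2 released from [14C]carboxyl-labeled L-ornithine and expressed as percent of untreated control. Controls were untreated cells and 1 µM DEHSPM-treated cells. Results are the mean of at least three experiments.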

[7] = biological target: T2, S-adenosylmethionine decarboxylase proenzyme 1 (Mus musculus) (UniProt P0DMN7); assay: Compound was tested for the enzyme activity against S-Adenosyl-methionine decarboxylase in L1210 cells and expressed as percent compound found in untreated controls.; assay type: cell-based
T2 sequence (whole entry): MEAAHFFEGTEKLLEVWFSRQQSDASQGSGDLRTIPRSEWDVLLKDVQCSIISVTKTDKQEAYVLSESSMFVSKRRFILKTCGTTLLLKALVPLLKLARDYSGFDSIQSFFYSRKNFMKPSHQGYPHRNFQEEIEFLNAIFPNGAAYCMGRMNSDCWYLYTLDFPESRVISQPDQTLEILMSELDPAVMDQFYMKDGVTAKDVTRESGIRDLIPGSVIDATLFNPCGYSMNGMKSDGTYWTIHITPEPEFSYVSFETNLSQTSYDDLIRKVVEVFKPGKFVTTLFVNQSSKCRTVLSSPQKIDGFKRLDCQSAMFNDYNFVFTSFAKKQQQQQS
Summary of the method: as §4, with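 “for 6” for “for 4”, “h. AdoMetDC” for “h. ODC”, “[14C]carboxyl-labeled S-adenosyl-L-methionine” for “[14C]carboxyl-labeled L-ornithine”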

[8] = test system: L1210; assay: Compound was determined for spermine (SPM) level in L1210 cells after treatment at a concentration of 0.2 uM and expressed as percent compound found in untreated controls.; assay type: functional, Mus musculus; summary of the method: as §1
[9] = test system: L1210; assay: Compound was determined for spermine (SPM) level in L1210 cells after treatment at a concentration of 100 uM and expressed as percent compound found in untreated controls.; assay type: functional, Mus musculus
[10] = test system: L1210; assay: Compound was tested for the growth inhibition of L1210 cell at a duration of 48 h; assay type: functional, cell-based; details: Mus musculus, L1210, 48 h
[11] = test system: L1210; assay: Compound was determined for spermidine (SPD) level in L1210 cells after treatment at a concentration of 100 uM and expressed as percent compound found in untreated controls.; assay type: functional, Mus musculus
[12] = test system: L1210; assay: Compound was determined for putrescine (PUT) level in L1210 cells after treatment at a concentration of 100 uM and expressed as percent compound found in untreated controls.; assay type: functional, Mus musculus
[13] = Compound was tested for the inhibition of spermidine transporter by using [3H]SPD transport in murine L1210 cell; assay type: functional, cell-based, Mus musculus; summary of the method: as §2
[14] = test system: L1210; assay: Compound was determined for spermine (SPM) level in murine L1210 cells after treatment at a concentration of 100 uM and expressed as percent compound found in untreated controls.; assay type: functional, Mus musculus
[15] = biological target: Diamine acetyltransferase 1 (Mus musculus) (UniProt P48026); assay: Compound was tested for the enzyme activity against Spermidine/spermine N1-acetyl transferase (SSAT) in murine L1210 cells and expressed as percent compound found in untreated controls.; assay type: cell-based; summary of the method: as §3
[16] = test system: L1210; assay: Compound was tested for the growth inhibition of murine L1210 cell at a duration of 96 h; assay type: functional, cell-based; details: Mus musculus, L1210, 96 h
Summary of the method: (§5)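 Log-phase suspension cultures of murine L1210 cells (0.5–1.0 × 10^5 cells/mL) were grown in RPMI-1640 with 10% FBS and 1 mM aminoguanidine at 37 °C and 5% CO2. Cells were treated, reseeded and counted to give percent of control growth. IC50 is the concentration reducing growth to 50% of control after 48 or 96 h, as the mean of at least two experiments.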

[17] = biological target: T2, S-adenosylmethionine decarboxylase proenzyme 1 (Mus musculus); assay: Compound was tested for the enzyme activity against S-Adenosyl-methionine decarboxylase in murine L1210 cells and expressed as percent compound found in untreated controls.; assay type: cell-based
Summary of the method: as §4, with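 “for 6” for “for 4”, “h. AdoMetDC” for “h. ODC”, “[14C]carboxyl-labeled S-adenosyl-L-methionine” for “[14C]carboxyl-labeled L-ornithine”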

[18] = test system: L1210; assay: Compound was determined for putrescine (PUT) level in murine L1210 cells after treatment at a concentration of 100 uM and expressed as percent compound found in untreated controls.; assay type: functional, Mus musculus
[19] = test system: L1210; assay: Compound was tested for the growth inhibition of murine L1210 cell at a duration of 48 h; assay type: functional, cell-based; details: Mus musculus, L1210, 48 h; summary of the method: as §5
[20] = biological target: T1, Ornithine decarboxylase (Mus musculus); assay: Compound was tested for the enzyme activity against ornithine decarboxylase (ODC) in murine L1210 cells and expressed as percent compound found in untreated controls.; assay type: cell-based; summary of the method: as §4
[21] = test system: L1210; assay: Compound was determined for spermine (SPM) level in L1210 cells after treatment at a concentration of 50 uM and expressed as percent compound found in untreated controls.; assay type: functional, Mus musculus
Summary of the method: (§6)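 Murine L1210 leukaemia cells, kept in log-phase suspension in RPMI-1640 with 10% FBS, 1 mM glutamine and 1 mM aminoguanidine at 37 °C, 5% CO2, were treated at 50 μM for 48 h. Cells were washed three times in ice-cold incomplete medium, extracted with 0.6 N perchloric acid and freeze-fractured. Putrescine, spermidine and spermine were then measured by HPLC and expressed as percent of untreated control.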

[22] = test system: L1210; assay: Compound was determined for putrescine (PUT) level in L1210 cells after treatment at a concentration of 50 uM and expressed as percent compound found in untreated controls.; assay type: functional, Mus musculus; summary of the method: as §6
[23] = test system: L1210; assay: Compound was determined for spermidine (SPD) level in L1210 cells after treatment at a concentration of 50 uM and expressed as percent compound found in untreated controls.; assay type: functional, Mus musculus; summary of the method: as §6

Diamine acetyltransferase 1 (Mus musculus), sequence (P48026 whole entry): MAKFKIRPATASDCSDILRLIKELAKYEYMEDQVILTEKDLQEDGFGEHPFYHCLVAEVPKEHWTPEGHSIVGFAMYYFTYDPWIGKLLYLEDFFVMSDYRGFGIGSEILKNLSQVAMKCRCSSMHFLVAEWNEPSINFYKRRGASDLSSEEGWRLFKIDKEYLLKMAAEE

Molecule `Cc1c(O)c(=O)ccn1CCCNCCCCNCCCN` has an Activity [1] of 33%, a Ki [2] of 3.7 µM and an IC50 [3] of 0.2 µM. It also gave an Activity [4] of 64%, an Activity [5] of 275% and an Activity [6] of 20%. It also gave an Activity [7] of 77% and an Activity [8] of 139%.

In the case of `CCCNCCCCNCCCN`, the Activity [9] is reported as 103%, the Ki [2] is reported as 8.5 µM and the IC50 [10] is reported as over 100 µM. For the same molecule, the Activity [11] was 33%, the Activity [5] was 500% and the Activity [6] was 14%. For the same molecule, the Activity [7] was 64% and the Activity [12] was 0%.

In the case of `CC(=O)NCCCNCCCCNCCCN`, the Ki [13] is reported as 10 µM, the Activity [14] is reported as 111% and the Activity [11] is reported as 71%. It also gave an Activity [15] of 180%, an IC50 [16] of over 100 µM and an Activity [17] of 86%. For the same molecule, the Activity [18] was 24%, the IC50 [19] was over 100 µM and the Activity [20] was 25%.

In the case of `Cc1c(O)c(=O)ccn1C` [DEFERIPRONE], the Activity [21] is reported as 127%, the Ki [2] is reported as over 500 µM and the Activity [22] is reported as 104%. The Activity [23] was 117%, the Activity [5] was 108% and the Activity [6] was 114%. The Activity [7] was 120%.

With `CCNCCCNCCCCNCCCN` the Activity [5] was 150%.

Source: ChEMBL document CHEMBL1145926, “Polyamine-iron chelator conjugate” (J Med Chem, 2003)
